Assay results: PMC9289880 (Journal of Medicinal Chemistry, 2022)
Read-outs that look alike come from different tables or passages of the source. *1 amine or outer side, *2 acyl side, *3 side chain or, on linkers, in order; H or OH if unused. Where a SMILES comes first, the peptide text is derived from it. Bridges are numbered along the chain shown (N, C = ends). [ ]: non-standard residue; d: D form. Pro(3R-Ph) = O=C(O)[C@H]1NCC[C@@H]1c1ccccc1; Bip = N[C@@H](Cc1ccc(-c2ccccc2)cc1)C(=O)O; αMeS = C[C@](N)(CO)C(=O)O; CH2 = C([*:1])[*:2]

Assays:
pERK, AsPC-1 cells = assay: AlphaScreen pERK assay in AsPC-1 cells; assay type: cell-based; conditions: for IC50: pERK
Outline: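 AsPC-1 cells grown in RPMI 1640 (GlutaMAX, HEPES) with 10% FBS and penicillin/streptomycin. Seeded at 15 000 cells/well and held overnight at 37 °C, 5% CO2, then switched to serum-free medium. Compound dose-response series added acoustically, then incubated 2 and 18 h. Cells washed with DPBS and lysed with protease inhibitors. pERK (615 nm) and total ERK (535 nm) read by AlphaScreen SureFire multiplex. pERK/total ERK ratio fitted to 4-parameter logistic.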

KRAS^G12D = KRAS^G12D (Homo sapiens, UniProt P01116, G12D); assay: SOS-catalyzed guanine nucleotide exchange; assay type: biochemical
KRAS^G12D, sequence (P01116 1-188 isoform P01116-2 G12D): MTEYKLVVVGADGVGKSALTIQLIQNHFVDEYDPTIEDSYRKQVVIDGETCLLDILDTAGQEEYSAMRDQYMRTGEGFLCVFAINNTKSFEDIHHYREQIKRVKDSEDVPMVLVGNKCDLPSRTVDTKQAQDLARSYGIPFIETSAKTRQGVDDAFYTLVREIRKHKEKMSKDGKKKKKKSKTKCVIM

pERK, A375 cells = assay: AlphaScreen pERK counter screen in A375 cells; assay type: cell-based
[1] = Cell homogenate stability assay; assay type: in vitro ADME; conditions: human
Outline: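 HeLa cells suspended at 1 × 10^6 cells/mL, probe-sonicated on ice until homogeneous, then frozen at −20 °C until use. Peptides incubated with the homogenate (1 × 10^6 cells/mL equivalent). Loss of parent peptide over increasing time quantified by LC-MS/MS.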

AsPC-1 cells = assay: LDH release; assay type: cell-based; conditions: 18 h LDH release assay
Outline: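 AsPC-1 cells seeded at 15 000/well overnight, then dosed with a compound titration in serum-free medium at 37 °C, 5% CO2. At 18 h post dose, part of the medium was transferred and mixed 1:1 with CytoTox-ONE reagent. Plates shaken 45 min at ambient temperature and fluorescence read (ex 560/em 590 nm). Dose-response curves fitted to 4-parameter logistic.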

HeLa cells = assay: NanoClick cell permeability assay; assay type: in vitro ADME, Human
[2] = read-out: AlphaScreen (AsPC-1) 2 h IC50, AsPC-1, 2 h
[3] = read-out: AlphaScreen (AsPC-1) 18 h IC50, AsPC-1, 18 h

| Compound | IC50 (pERK, AsPC-1 cells; [2]) [µM] | IC50 (pERK, AsPC-1 cells; [3]) [µM] | SOS GNE potency / binding, in words (KRAS^G12D) | activity in A375 counter screen, in words (pERK, A375 cells) | half-life ([1]; tissue homogenate) [h] | LDH release / membrane integrity, in words (AsPC-1 cells) | fold improved cellular activity at 2 h versus 18 h (pERK, AsPC-1 cells; AsPC-1 pERK) [fold] | IC50 (KRAS^G12D) [µM] | half-life at 1 µM ([1]; HeLa cell homogenate) [h] | NanoClick permeability at 4 h, in words (HeLa cells; 4 h) | NanoClick permeability at 18 h, in words (HeLa cells; 18 h) | EC50 (HeLa cells; read-out: NanoClick (HeLa) 4 h EC50, 4 h) [µM] | EC50 (HeLa cells; read-out: NanoClick (HeLa) 18 h EC50, 18 h) [µM] |
| --- | --- | --- | --- | --- | --- | --- | --- | --- | --- | --- | --- | --- | --- |
| CC[C@H](C)[C@@H]1NC(=O)[C@H](Cc2ccc(-c3ccccc3)cc2)NC(=O)[C@H](CC(C)C)NC(=O)[C@@H]2[C@@H](c3ccccc3)CCN2C(=O)[C@H](NC(=O)[C@@H](CCCNC(=N)N)NC(=O)[C@@H](CCCNC(=N)N)NC(C)=O)CSCSC[C@@H](C(=O)N[C@H](CCCNC(=N)N)C(=O)N[C@H](CCCNC(=N)N)C(N)=O)NC(=O)[C@H](C(C)C)NC(=O)[C@@H]2CCCN2C(=O)[C@H](CC(=O)O)NC(=O)[C@H](Cc2ccc(O)cc2)NC(=O)[C@](C)(CO)NC1=O [peptide 7, Ac-rr-cyclo(c(methylene)-Prot3Ph-L-Bip-I-aMeS-YDPVC)-rr-NH2] (Ac-[dR][dR][dC][Pro(3R-Ph)]L[Bip]I[αMeS]YDPVC[dR][dR]-NH2; linker 3-13 via CH2) | 3.8 | 3.9 | subnanomolar | no LDH release or activity | > 6.2 | no LDH release | – | – | – | – | – | – | – |
| CC[C@H](C)[C@@H]1NC(=O)[C@H](Cc2ccc(-c3ccccc3)cc2)NC(=O)[C@H](CC(C)C)NC(=O)[C@@H]2[C@@H](c3ccccc3)CCN2C(=O)[C@H](NC(=O)[C@H](CCCNC(=N)N)NC(=O)[C@H](CCCNC(=N)N)NC(=O)[C@H](CCCCN=[N+]=[N-])NC(C)=O)CSCSC[C@@H](C(=O)N[C@@H](CCCNC(=N)N)C(=O)N[C@@H](CCCNC(=N)N)C(N)=O)NC(=O)[C@H](C(C)C)NC(=O)[C@@H]2CCCN2C(=O)[C@H](CC(=O)O)NC(=O)[C@H](Cc2ccc(O)cc2)NC(=O)[C@H](CO)NC1=O [peptide 6, Ac-Lys(N3)-RR-cyclo(c(methylene)-Prot3Ph-L-Bip-ISYDPVC)-RR-NH2] | 2.7 | 19 | subnanomolar | – | – | – | 6 | < 0.001 | > 6.2 | limited permeability | much-increased permeability | 7.32 | 0.199 |
